From ChEMBL document CHEMBL3867450, “Synthesis of Natural Acylphloroglucinol-Based Antifungal Compounds against Cryptococcus Species” (J Nat Prod, 2016)
Values after ≈ are worked out from the molar mass of the structure shown.

Experiments:
[1] = Selectivity index, ratio of IC50 for African green monkey Vero cells to MIC for Cryptococcus neoformans ATCC 90113; assay type: toxicity, cell-based; conditions: read-out: Selectivity Index
In short: (§1)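 Selectivity index is the mammalian-cell IC50 (neutral red assay, Vero or LLC-PK1) divided by the MIC against C. neoformans ATCC 90113 (modified CLSI method).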

[2] = tested on: Cryptococcus bacillisporus; experiment: Antifungal activity against Cryptococcus gattii ATCC 32609 assessed as growth inhibition measured after 72 hrs by CLSI method; assay type: functional; conditions: ATCC 32609, 72 h
In short: (§2)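 Susceptibility testing by a modified CLSI (formerly NCCLS) method against C. neoformans ATCC 90113, C. neoformans H99 (from Duke University) or C. gattii ATCC 32609. The top test concentration was 20 μg/mL. MIC is the lowest concentration allowing no detectable growth. IC50 is the concentration giving 50% growth inhibition.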

[3] = Selectivity index, ratio of IC50 for pig LLC-PK1 cells to MIC for Cryptococcus neoformans ATCC 90113; assay type: toxicity, cell-based; conditions: read-out: Selectivity Index; in short: as §1
[4] = Antifungal activity against Cryptococcus neoformans ATCC 90113 assessed as growth inhibition measured after 72 hrs by CLSI method; assay type: functional; in short: as §2
Cryptococcus neoformans [5] = experiment: Antifungal activity against Cryptococcus neoformans H99 assessed as growth inhibition measured after 72 hrs by CLSI method; assay type: functional; conditions: var grubii H99 ; in short: as §2
[6] = Cytotoxicity against African green monkey Vero cells assessed as reduction in viable cells measured after 48 hrs by neutral red dye-based method; assay type: toxicity, cell-based; conditions: African green monkey (Chlorocebus sabaeus)
In short: (§3)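 Vero (African green monkey kidney […]) and LLC-PK1 (pig kidney epithelial) cells were scored for viability by neutral red uptake. The top test concentration was 50 μg/mL. IC50 is the concentration causing 50% growth inhibition of the mammalian cells.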

[7] = Cytotoxicity against pig LLC-PK1 cells assessed as reduction in viable cells measured after 48 hrs by neutral red dye-based method; assay type: toxicity, cell-based; conditions: pig (Sus scrofa); in short: as §3
[8] = Antifungal activity against Cryptococcus neoformans ATCC 90113 assessed as growth inhibition at 20 ug/ml measured after 72 hrs by CLSI method; assay type: functional
In short: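 Primary screen against C. neoformans ATCC 90113 by a modified CLSI method at 20 μg/mL. Growth inhibition above 50% at this concentration was scored as active and taken to further testing.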

[9] = tested on: Cryptococcus bacillisporus; experiment: Antifungal activity against Cryptococcus gattii ATCC 32609 assessed as growth inhibition at 20 ug/ml measured after 72 hrs by CLSI method; assay type: functional; conditions: ATCC 32609, 72 h, read-out: GI
Cryptococcus neoformans [10] = experiment: Antifungal activity against Cryptococcus neoformans ATCC 90113 assessed as growth inhibition at 20 ug/ml measured after 72 hrs by CLSI method; conditions: read-out: GI

SMILES | selectivity ratio [1] | MIC [2] [µg/mL] | selectivity ratio [3] | MIC [4] [µg/mL] | MIC (Cryptococcus neoformans [5]) [µg/mL] | IC50 at 48 h [6] [µg/mL] | IC50 at 48 h [7] [µg/mL] | growth inhibition (GI) [8] [%] | inhibition of growth at 20 µg/mL [9] [%] | inhibition of growth at 20 µg/mL (Cryptococcus neoformans [10]) [%]
CC(C)C(=O)c1c(O)cc(O)c(Cc2ccc([N+](=O)[O-])cc2)c1O | 2.7 | 5 (≈ 15.1 µM) | 4.2 | 6.7 (≈ 20.2 µM) | 10 (≈ 30.2 µM) | 18 (≈ 54.3 µM) | 28 (≈ 84.5 µM) | > 50 |  | 
CCOC(=O)COc1cc(O)c(C(=O)C(C)C)c(OCC(=O)OCC)c1 |  |  |  |  |  |  |  | < 50 |  | 
CC(C)C(=O)c1c(O)cc(O)cc1OCc1c(Cl)cccc1Cl | 3.9 | 5 (≈ 14.1 µM) | 4.2 | 8.3 (≈ 23.4 µM) | 5 (≈ 14.1 µM) | 32.5 (≈ 91.5 µM) | 34.5 (≈ 97.1 µM) | > 50 |  | 
CC(C)C(=O)c1c(O)cc(O)c(CC#N)c1O |  |  |  |  |  |  |  | < 50 | < 50 | < 50
COc1ccc(C(=O)c2c(O)cc(O)c(C(=O)C(C)C)c2O)cc1 | 0.8 | 8.3 (≈ 25.1 µM) | 1.9 | 13.3 (≈ 40.3 µM) | 10 (≈ 30.3 µM) | 10.5 (≈ 31.8 µM) | 24.8 (≈ 75.1 µM) | > 50 |  | 
CC(C)C(=O)c1c(O)cc(O)c(C(=O)c2ccccc2)c1O | 2.3 | 8.3 (≈ 27.6 µM) | 4.3 | 10 (≈ 33.3 µM) | 10 (≈ 33.3 µM) | 23 (≈ 76.6 µM) | 42.5 (≈ 142 µM) | > 50 |  | 
C#CCc1c(O)cc(O)c(C(=O)C(C)C)c1O |  |  |  |  |  |  |  | < 50 | < 50 | < 50
CCCC(=O)c1c(O)cc(O)c(C(=O)CCC)c1O | 6.9 | 1.5 (≈ 5.63 µM) | 11.7 | 2.1 (≈ 7.89 µM) | 2.5 (≈ 9.39 µM) | 14.5 (≈ 54.5 µM) | 24.5 (≈ 92 µM) | > 50 |  | 
CC(C)C(=O)c1c(O)cc(OCc2ccc(C(C)C)cc2)cc1O |  |  |  |  |  |  |  | < 50 |  | 
CC(C)=CCC/C(C)=C/CC/C(C)=C/Cc1c(O)cc(O)c(C(=O)C(C)C)c1O | 3.3 | 7.5 (≈ 18.7 µM) | 3.6 | 7.5 (≈ 18.7 µM) | 5 (≈ 12.5 µM) | 25 (≈ 62.4 µM) | 27 (≈ 67.4 µM) | > 50 |  | 
CC(C)C(=O)c1c(O)cc(OCC(=O)NC(C)(C)C)cc1O |  |  |  |  |  |  |  | < 50 |  | 
COc1cc(C(=O)c2c(O)cc(O)c(C(=O)C(C)C)c2O)cc(OC)c1OC |  |  |  |  |  |  |  | < 50 | < 50 | < 50
C=CCc1c(O)cc(O)c(C(=O)C(C)C)c1O |  |  |  |  |  |  |  | < 50 | < 50 | < 50
CC(C)C(=O)c1c(O)cc(OCc2c(F)cccc2Cl)cc1O |  |  |  |  |  |  |  | < 50 |  | 
CCOC(=O)COc1cc(O)c(C(=O)C(C)C)c(O)c1 |  |  |  |  |  |  |  | < 50 |  | 
CC(C)=CCc1c(O)cc(O)c(C(=O)C(C)(C)C)c1O |  |  |  |  |  |  |  | < 50 |  | 
CC(C)=CCC/C(C)=C/Cc1c(O)cc(O)c(C(=O)C(C)C)c1O | 13.2 | 1 (≈ 3.01 µM) | 14.4 | 1.7 (≈ 5.11 µM) | 1.7 (≈ 5.11 µM) | 22.5 (≈ 67.7 µM) | 24.5 (≈ 73.7 µM) | > 50 |  | 

SMILES | selectivity ratio [1] | MIC [2] [µg/mL] | selectivity ratio [3] | MIC [4] [µg/mL] | MIC (Cryptococcus neoformans [5]) [µg/mL] | IC50 at 48 h [6] [µg/mL] | IC50 at 48 h [7] [µg/mL] | growth inhibition (GI) [8] [%] | inhibition of growth at 20 µg/mL [9] [%] | inhibition of growth at 20 µg/mL (Cryptococcus neoformans [10]) [%]
CC(C)C(=O)c1c(O)cc(O)c(Cc2c(F)cccc2Cl)c1O | 16.5 | 4.2 (≈ 12.4 µM) | 15.5 | 1.7 (≈ 5.02 µM) | 6.7 (≈ 19.8 µM) | 28 (≈ 82.7 µM) | 26.3 (≈ 77.6 µM) | > 50 |  | 
CC(C)C(=O)c1c(O)cc(O)c(C(=O)c2ccc(F)cc2)c1O | 1.6 | 6.7 (≈ 21 µM) | 3.3 | 8.3 (≈ 26.1 µM) | 11.7 (≈ 36.8 µM) | 13.5 (≈ 42.4 µM) | 27.5 (≈ 86.4 µM) | > 50 |  | 
CCCC(=O)c1c(O)cc(O)c(C(=O)c2ccccc2)c1O | 2.1 | 5 (≈ 16.6 µM) | 4 | 6.7 (≈ 22.3 µM) | 6.7 (≈ 22.3 µM) | 14.3 (≈ 47.6 µM) | 27 (≈ 89.9 µM) | > 50 |  | 
COc1cccc2c1C(=O)c1c(O)c3c(c(O)c1C2=O)C[C@@](O)(C(=O)CO)C[C@@H]3O[C@H]1C[C@H](N)[C@H](O)[C@H](C)O1 [DOXORUBICIN] |  |  |  |  |  | > 10 | 1.3 (≈ 2.39 µM) |  |  | 
CCOC(=O)Cc1c(O)cc(O)c(C(=O)C(C)C)c1O |  |  |  |  |  |  |  | < 50 | < 50 | < 50
CC(C)C(=O)c1c(O)cc(O)c(Cc2c(Cl)cccc2Cl)c1O | 27.5 | 2.1 (≈ 5.91 µM) | 29.5 | 1 (≈ 2.82 µM) | 4.2 (≈ 11.8 µM) | 27.5 (≈ 77.4 µM) | 29.5 (≈ 83 µM) | > 50 |  | 
CCCC(=O)c1c(O)cc(O)c(CC=C(C)C)c1O | 4.9 | 5 (≈ 18.9 µM) | 8.5 | 3.3 (≈ 12.5 µM) | 8.3 (≈ 31.4 µM) | 16.3 (≈ 61.7 µM) | 28 (≈ 106 µM) | > 50 |  | 
CC(C)C(=O)c1c(O)cc(O)cc1O |  |  |  |  |  |  |  | < 50 |  | 
C[C@@H]1[C@H](O)[C@@H](C)/C=C/C=C/C=C/C=C/C=C/C=C/C=C/[C@H](O[C@@H]2O[C@H](C)[C@@H](O)[C@H](N)[C@@H]2O)C[C@@H]2O[C@](O)(C[C@@H](O)C[C@@H](O)[C@H](O)CC[C@@H](O)C[C@@H](O)CC(=O)O[C@H]1C)C[C@H](O)[C@H]2C(=O)O [AMPHOTERICIN B] |  | 0.3 (≈ 0.325 µM) |  | 0.4 (≈ 0.433 µM) | 0.3 (≈ 0.325 µM) |  |  |  |  | 
CC(C)(C)C(=O)c1c(O)cc(O)cc1O |  |  |  |  |  |  |  | < 50 |  | 
CC(C)=CCc1c(O)cc(O)c(C(=O)C(C)C)c1O | 3.6 | 5 (≈ 18.9 µM) | 6.2 | 5 (≈ 18.9 µM) | 8.3 (≈ 31.4 µM) | 18 (≈ 68.1 µM) | 31 (≈ 117 µM) | > 50 |  | 
CC(C)C(=O)c1c(O)cc(O)cc1OCC(=O)NC(C)(C)C |  |  |  |  |  |  |  | < 50 |  | 
OC(Cn1cncn1)(Cn1cncn1)c1ccc(F)cc1F [FLUCONAZOLE] |  | 25 (≈ 81.6 µM) |  | 6.3 (≈ 20.6 µM) | 12.5 (≈ 40.8 µM) |  |  |  |  | 
CCOC(=O)COc1cc(O)cc(O)c1C(=O)C(C)C |  |  |  |  |  |  |  | < 50 |  | 
CCCC(=O)c1c(O)cc(O)cc1O |  |  |  |  |  |  |  | < 50 |  | 
CC(C)C(=O)c1c(O)cc(O)c(Cc2ccccc2)c1O | 4.2 | 10 (≈ 34.9 µM) | 4.3 | 6.7 (≈ 23.4 µM) | 16.7 (≈ 58.3 µM) | 28 (≈ 97.8 µM) | 28.5 (≈ 99.5 µM) | > 50 |  | 
